For six compounds, Ki and Ke results are on record in ChEMBL document CHEMBL1128501, “Synthesis and biological evaluation of 14-alkoxymorphinans. 11. 3-Hydroxycyprodime and analogues: opioid antagonist profile in comparison to cyprodime” (J Med Chem, 1995).

pKi: −log10 of the molar value.

For experiment [1], the target named is T1, Mu-type opioid receptor (Cavia porcellus, UniProt P97266). Kind of experiment: Binding affinity was evaluated by measuring the ability to displace [3H]DAMGO radioligand binding from Opioid receptor mu 1 in guinea pig brain membranes. Type of experiment: cell membranes, Membrane. The procedure, abridged: (§1)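 Radioligand displacement in guinea pig brain homogenates in 50 mM Tris-HCl, pH 7.4, for 40 min at 25 °C. Radioligands were [3H]DAMGO for μ, [3H]U69593 for κ and [3H]DPDPE for δ sites. Result given as Ki.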
T1 sequence (P97266 whole entry): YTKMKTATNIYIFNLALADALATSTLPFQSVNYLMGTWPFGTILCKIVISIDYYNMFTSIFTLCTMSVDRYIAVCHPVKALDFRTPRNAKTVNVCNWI

The target in experiment [2] is Delta-type opioid receptor (Mus musculus) (UniProt P32300). Kind of experiment: Binding affinity was evaluated by measuring the ability to displace DPDPE radioligand binding from delta opioid receptor in mouse vas deferens preparation. The procedure, abridged:
(§2)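 Electrically stimulated isolated mouse vas deferens. Test compound was given as antagonist against agonist-induced responses: DAMGO for μ, DPDPE for δ, and CI977 or other κ agonists for κ. Ke = [antagonist]/(DR − 1), where DR is the ratio of equiactive agonist concentrations with and without antagonist.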

In experiment [3] the target is Kappa-type opioid receptor (Mus musculus) (UniProt P33534). Kind of experiment: Binding affinity was evaluated by measuring the ability to displace CI977 radioligand binding from Opioid receptor kappa 1 in mouse vas deferens preparation. The procedure, abridged:
as §2

Experiment [4] has as its target T2, Kappa-type opioid receptor (Cavia porcellus, UniProt P41144). Kind of experiment: […] binding affinity was evaluated by measuring the ability to displace [3H]U-69593 radioligand binding from Opioid receptor kappa 1 in guinea pig brain membranes. On the set-up: species or system Membrane. The procedure, abridged: as §1
Experiment [5] concerns the target Mu-type opioid receptor (Mus musculus) (UniProt P42866). Kind of experiment: Binding affinity was evaluated by measuring the ability to displace [3H]-DAMGO radioligand binding from Opioid receptor mu 1 in mouse vas deferens preparation. The procedure, abridged: as §2
Experiment [6] has as its target T1, Mu-type opioid receptor. Kind of experiment: […] binding affinity was evaluated by measuring the ability to displace [3H]DAMGO radioligand binding from Opioid receptor mu 1 in guinea pig brain membranes. Set-up: species or system Membrane. The procedure, abridged:
as §1

The target of experiment [7] is T2, Kappa-type opioid receptor. Briefly: Binding affinity was evaluated by measuring the ability to displace [3H]U-69593 radioligand binding from Opioid receptor kappa 1 in guinea pig brain membranes. Type of experiment: cell membranes, Membrane. The procedure, abridged: as §1
The target in experiment [8] is Kappa-type opioid receptor (Cavia porcellus) (UniProt P41144). Briefly: Binding affinity for kappa opioid receptor against agonist (ethylketocyclazocine) in guinea pig ileum preparations. Type of experiment: tissue-based. The procedure, abridged: (§3)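 Myenteric-plexus longitudinal muscle of guinea pig ileum. Test compound was given as antagonist against κ agonist responses. Ke = [antagonist]/(DR − 1), where DR is the ratio of equiactive agonist concentrations with and without antagonist, from separate determinations.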
Chain of Kappa-type opioid receptor (Cavia porcellus) (P41144 whole entry): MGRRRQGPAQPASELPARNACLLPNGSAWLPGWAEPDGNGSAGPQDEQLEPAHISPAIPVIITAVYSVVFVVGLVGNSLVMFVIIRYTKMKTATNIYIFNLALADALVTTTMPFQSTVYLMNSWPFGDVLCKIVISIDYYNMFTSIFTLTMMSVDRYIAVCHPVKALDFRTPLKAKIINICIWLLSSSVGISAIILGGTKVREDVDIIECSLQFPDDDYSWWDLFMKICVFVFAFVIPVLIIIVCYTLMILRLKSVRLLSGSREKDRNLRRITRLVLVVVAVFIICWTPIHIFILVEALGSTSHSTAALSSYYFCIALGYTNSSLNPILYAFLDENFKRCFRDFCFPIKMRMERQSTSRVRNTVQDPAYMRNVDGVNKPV

In experiment [9] the target is Kappa-type opioid receptor (Mus musculus) (UniProt P33534). Briefly: Binding affinity was evaluated by measuring the ability from displace CI977 radioligand binding to Opioid receptor kappa 1 in mouse vas deferens preparation. The procedure, abridged:
as §2

Experiment [10] has the same target. Kind of experiment: Binding affinity for kappa opioid receptor against agonist (U-69,593) in mouse vas deferens preparation. The procedure, abridged: as §2
The target in experiment [11] is Delta-type opioid receptor (Mus musculus) (UniProt P32300). Briefly: Binding affinity was evaluated by measuring the ability from displace DPDPE radioligand binding from delta opioid receptor in mouse vas deferens preparation. The procedure, abridged:
as §2

The target in experiment [12] is Kappa-type opioid receptor (Mus musculus) (UniProt P33534). Briefly: Binding affinity for kappa opioid receptor against agonist (ethylketocyclazocine) in mouse vas deferens. Type of experiment: tissue-based. The procedure, abridged: as §2
Chain of Kappa-type opioid receptor (Mus musculus) (P33534 whole entry): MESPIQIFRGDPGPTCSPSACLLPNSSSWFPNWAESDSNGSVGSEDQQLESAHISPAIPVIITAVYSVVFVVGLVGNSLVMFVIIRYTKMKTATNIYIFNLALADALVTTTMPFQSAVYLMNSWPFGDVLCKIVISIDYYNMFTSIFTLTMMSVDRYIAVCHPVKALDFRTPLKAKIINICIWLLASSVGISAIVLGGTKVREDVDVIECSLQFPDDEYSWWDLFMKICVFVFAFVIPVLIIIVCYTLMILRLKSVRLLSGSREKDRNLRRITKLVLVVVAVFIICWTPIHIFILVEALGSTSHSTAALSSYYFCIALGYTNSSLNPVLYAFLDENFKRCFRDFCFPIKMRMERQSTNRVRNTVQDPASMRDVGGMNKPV
Experiment [13] has the same target. Kind of experiment: Binding affinity for kappa opioid receptor against agonist (CI977) in mouse vas deferens preparation. The procedure, abridged:
as §2

Experiment [14] has the same target. Briefly: Binding affinity for kappa opioid receptor against agonist (dynorphine) in mouse vas deferens. Type of experiment: tissue-based. The procedure, abridged: as §2
The target in experiment [15] is Kappa-type opioid receptor (Cavia porcellus) (UniProt P41144). Briefly: Binding affinity for kappa opioid receptor against agonist (CI977) in guinea pig ileum preparations. Type of experiment: tissue-based. The procedure, abridged:
as §3

In experiment [16] the target is Mu-type opioid receptor (Mus musculus) (UniProt P42866). Briefly: […] binding affinity was evaluated by measuring the ability from displace [3H]DAMGO radioligand binding to mu opioid receptor in mouse vas deferens preparation. The procedure, abridged: as §2
Chain of Mu-type opioid receptor (Mus musculus) (P42866 whole entry): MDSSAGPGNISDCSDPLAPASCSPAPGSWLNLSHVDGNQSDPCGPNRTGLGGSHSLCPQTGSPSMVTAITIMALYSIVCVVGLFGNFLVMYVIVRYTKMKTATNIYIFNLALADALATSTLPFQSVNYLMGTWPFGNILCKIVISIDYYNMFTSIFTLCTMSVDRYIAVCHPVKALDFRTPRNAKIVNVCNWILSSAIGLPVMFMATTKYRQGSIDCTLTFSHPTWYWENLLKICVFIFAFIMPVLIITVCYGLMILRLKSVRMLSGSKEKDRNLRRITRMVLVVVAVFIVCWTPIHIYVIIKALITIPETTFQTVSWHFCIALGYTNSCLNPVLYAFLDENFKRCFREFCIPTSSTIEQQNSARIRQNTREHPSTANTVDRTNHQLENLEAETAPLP
The target of experiment [17] is Kappa-type opioid receptor (Cavia porcellus) (UniProt P41144). Kind of experiment: Binding affinity for kappa opioid receptor against agonist (U-69,593) in guinea pig ileum preparations. It counts as tissue-based. The procedure, abridged: as §3
Experiment [18] has the same target. Kind of experiment: Binding affinity for kappa opioid receptor against agonist (trifluadom) in guinea pig ileum preparations. Type of experiment: tissue-based. The procedure, abridged: as §3

T2 sequence (P41144 whole entry): as the sequence (P41144 whole entry) above
Chain of Delta-type opioid receptor (Mus musculus) (P32300 whole entry): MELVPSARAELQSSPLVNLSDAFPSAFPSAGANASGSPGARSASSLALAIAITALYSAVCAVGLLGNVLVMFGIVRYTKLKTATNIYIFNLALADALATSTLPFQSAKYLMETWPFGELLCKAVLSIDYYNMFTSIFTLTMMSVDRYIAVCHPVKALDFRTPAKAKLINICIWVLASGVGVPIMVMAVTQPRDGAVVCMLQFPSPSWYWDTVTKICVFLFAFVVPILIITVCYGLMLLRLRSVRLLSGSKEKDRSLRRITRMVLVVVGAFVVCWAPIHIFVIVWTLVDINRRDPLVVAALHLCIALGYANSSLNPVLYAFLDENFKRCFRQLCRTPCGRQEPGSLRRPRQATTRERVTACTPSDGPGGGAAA

Regarding `CCO[C@@]12CCC(=O)CC13CCN(CC1CC1)C2Cc1ccc(O)c(OC)c13` (stereo not given in full), the pKi is 8.85 on Mu-type opioid receptor [1] and 8.26 in experiment [4]. Moreover, the values for the Ke in experiment [2], in experiment [3] and in experiment [5] were 106 nM, 233 nM and 2.92 nM, respectively.
With `COc1c(O)ccc2c1C13CCN(CC4CC4)C(C2)[C@]1(O)CCC(=O)C3` (stereo not given in full), the Ke in experiment [2] was 8920 nM; in experiment [3], 243 nM; in experiment [5] it was 93.8 nM. Also, the pKi was 7.26 at Mu-type opioid receptor [6] and 7.64 in experiment [7].
On to `COc1cccc2c1[C@]13CCN(CC4CC4)[C@H](C2)[C@]1(OC)CCC(=O)C3` [CYPRODIME], for which the results for the pKi (on Mu-type opioid receptor [1]; in experiment [4]) were 7.63 and 6.98, respectively.
In the case of `COc1c(O)ccc2c1C13CCN(CC4CC4)C(C2)[C@]1(OC)CCC(=O)C3` (stereo not given in full), the Ke worked out at 3.95 nM in experiment [8]; 368 nM in [9]; 354 nM in experiment [10]; 316 nM in [11]; 910 nM in experiment [12]; 368 nM in experiment [13]. Further, the Ke in experiment [14] came to 450 nM; in [15] it was 284 nM; in experiment [16], 5.62 nM; in experiment [17], 97.5 nM; in experiment [18], 1010 nM. Besides, the pKi was 8.21 at Mu-type opioid receptor [1] and 8.38 in experiment [7].
As to `CCCCOc1c(O)ccc2c1C13CCN(CC4CC4)C(C2)[C@]1(OC)CCC(=O)C3` (stereo not given in full), the Ke in experiment [2] is over 10000 nM; in experiment [3], 174 nM; in experiment [5] it was 24.9 nM. For the same compound, the pKi on Mu-type opioid receptor [6] was 7.96; in experiment [7], 7.89.
Consider `C=CCN1CCC23CC(=O)CC[C@@]2(OC)C1Cc1ccc(O)c(OC)c13` (stereo not given in full), for which the pKi on Mu-type opioid receptor [1] is 8.14; in [4], 7.60. The Ke was 2270 nM in experiment [2], 4.67 nM in experiment [3] and 4.6 nM in experiment [5].
